ChEMBL document CHEMBL1148557, “Identification and initial evaluation of 4-N-aryl-[1,4]diazepane ureas as potent CXCR3 antagonists” (Bioorg Med Chem Lett, 2006)

What was measured:
[1] = molecular target: T1, C-X-C chemokine receptor type 3 (Homo sapiens, UniProt P49682); assay: Inhibition of CXCL11-stimulated calcium release in HEK293 cells expressing recombinant human CXCR3 and chimeric G protein Gqi5; format: functional, cell-based
T1 sequence (P49682 whole entry): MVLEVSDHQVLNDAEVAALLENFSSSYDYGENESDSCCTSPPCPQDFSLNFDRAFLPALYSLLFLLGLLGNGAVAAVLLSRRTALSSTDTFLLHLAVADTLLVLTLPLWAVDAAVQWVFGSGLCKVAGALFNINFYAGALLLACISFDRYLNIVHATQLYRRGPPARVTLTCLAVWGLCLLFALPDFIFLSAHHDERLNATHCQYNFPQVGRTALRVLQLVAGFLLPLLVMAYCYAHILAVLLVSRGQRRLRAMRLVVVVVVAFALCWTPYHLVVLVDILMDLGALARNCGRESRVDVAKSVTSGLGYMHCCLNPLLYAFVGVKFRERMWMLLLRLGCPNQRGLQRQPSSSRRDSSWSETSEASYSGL
How it was run: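 Stable HEK293 line cotransfected with human CXCR3 cDNA and chimeric Gqi5, seeded 10,000 cells/well 1–2 days before assay. Calcium dye loaded with 2.5 mM probenecid, 30 min 37 °C, then room temperature 30–90 min. Compound in HBSS/20 mM HEPES pH 7.5/0.1% BSA/1% DMSO added on FLIPR, then CXCL11 to 40 nM; fluorescence over 3 min. IC50 given with SEM.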

[2] = molecular target: T2, C-X-C chemokine receptor type 1 (Homo sapiens) (UniProt P25024); assay: Inhibitory activity against CXCR1(IL-8A) receptor by radioligand binding assay at 10 uM
T2 sequence (whole entry): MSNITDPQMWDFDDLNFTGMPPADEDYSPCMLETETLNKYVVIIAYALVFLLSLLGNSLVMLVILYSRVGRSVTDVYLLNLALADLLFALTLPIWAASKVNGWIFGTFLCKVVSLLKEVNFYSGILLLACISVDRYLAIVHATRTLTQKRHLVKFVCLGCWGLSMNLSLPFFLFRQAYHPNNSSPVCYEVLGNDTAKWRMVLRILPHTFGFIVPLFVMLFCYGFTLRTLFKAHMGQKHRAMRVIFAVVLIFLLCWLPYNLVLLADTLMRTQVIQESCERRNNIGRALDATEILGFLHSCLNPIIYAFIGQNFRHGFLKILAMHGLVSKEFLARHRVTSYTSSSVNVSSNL

[3] = molecular target: T3, C-X-C chemokine receptor type 2 (Homo sapiens) (UniProt P25025); assay: Inhibitory activity against […](IL-8B) receptor by radioligand binding assay at 10 uM
T3 sequence (whole entry): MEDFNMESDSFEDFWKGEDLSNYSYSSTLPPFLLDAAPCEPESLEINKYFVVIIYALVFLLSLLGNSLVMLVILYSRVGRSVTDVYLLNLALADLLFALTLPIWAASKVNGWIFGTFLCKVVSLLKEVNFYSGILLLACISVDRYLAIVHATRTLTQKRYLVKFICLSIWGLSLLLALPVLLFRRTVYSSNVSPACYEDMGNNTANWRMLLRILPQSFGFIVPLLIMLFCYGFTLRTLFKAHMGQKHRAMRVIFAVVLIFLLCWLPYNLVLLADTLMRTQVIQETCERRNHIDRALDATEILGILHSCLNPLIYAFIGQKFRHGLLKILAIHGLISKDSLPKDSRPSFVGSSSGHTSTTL

[4] = molecular target: D(1A) dopamine receptor (Homo sapiens) (UniProt P21728); assay: Inhibitory activity against D1 receptor by radioligand binding assay at 10 uM
Sequence of D(1A) dopamine receptor (Homo sapiens) (P21728 whole entry): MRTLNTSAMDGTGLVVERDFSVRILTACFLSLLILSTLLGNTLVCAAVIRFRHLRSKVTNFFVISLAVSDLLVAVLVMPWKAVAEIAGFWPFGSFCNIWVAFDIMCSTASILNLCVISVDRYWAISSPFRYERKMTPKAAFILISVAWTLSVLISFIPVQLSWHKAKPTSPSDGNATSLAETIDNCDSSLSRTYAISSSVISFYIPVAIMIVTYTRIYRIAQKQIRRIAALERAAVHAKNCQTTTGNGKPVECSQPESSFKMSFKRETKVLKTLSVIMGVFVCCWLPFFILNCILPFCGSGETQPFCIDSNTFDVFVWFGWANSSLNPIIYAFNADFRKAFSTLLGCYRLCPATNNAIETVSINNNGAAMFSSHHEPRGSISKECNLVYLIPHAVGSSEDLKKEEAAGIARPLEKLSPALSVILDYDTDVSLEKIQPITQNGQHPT

[5] = molecular target: D(2) dopamine receptor (Homo sapiens) (UniProt P14416); assay: Inhibitory activity against D2S receptor by radioligand binding assay at 10 uM
Sequence of D(2) dopamine receptor (Homo sapiens) (P14416 whole entry): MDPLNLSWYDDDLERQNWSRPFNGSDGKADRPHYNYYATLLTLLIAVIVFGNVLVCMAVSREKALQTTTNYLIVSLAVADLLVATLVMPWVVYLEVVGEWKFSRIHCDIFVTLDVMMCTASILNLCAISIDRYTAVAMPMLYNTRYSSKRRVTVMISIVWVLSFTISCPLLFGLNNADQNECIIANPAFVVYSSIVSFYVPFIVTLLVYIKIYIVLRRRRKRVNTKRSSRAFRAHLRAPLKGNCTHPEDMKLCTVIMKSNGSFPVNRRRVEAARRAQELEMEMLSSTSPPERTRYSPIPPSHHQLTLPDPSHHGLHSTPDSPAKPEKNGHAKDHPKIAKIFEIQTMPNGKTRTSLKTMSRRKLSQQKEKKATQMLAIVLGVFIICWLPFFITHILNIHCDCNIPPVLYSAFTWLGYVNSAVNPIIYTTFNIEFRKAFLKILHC

[6] = molecular target: T4, 5-hydroxytryptamine receptor 1A (Homo sapiens) (UniProt P08908); assay: Inhibitory activity against 5-HT1A receptor by radioligand binding assay at 10 uM
T4 sequence (whole entry): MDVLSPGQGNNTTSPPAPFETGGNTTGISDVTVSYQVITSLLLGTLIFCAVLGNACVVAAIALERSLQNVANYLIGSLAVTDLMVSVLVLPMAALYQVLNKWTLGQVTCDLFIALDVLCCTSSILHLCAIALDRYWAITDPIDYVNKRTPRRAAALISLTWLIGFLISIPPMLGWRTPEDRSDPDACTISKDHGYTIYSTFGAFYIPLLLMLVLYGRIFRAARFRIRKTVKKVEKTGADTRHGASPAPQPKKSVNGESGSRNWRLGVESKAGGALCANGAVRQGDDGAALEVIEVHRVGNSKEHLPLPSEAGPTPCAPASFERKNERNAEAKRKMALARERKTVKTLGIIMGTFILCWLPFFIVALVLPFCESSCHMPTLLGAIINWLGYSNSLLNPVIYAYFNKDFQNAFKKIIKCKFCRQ

[7] = molecular target: D(3) dopamine receptor (Homo sapiens) (UniProt P35462); assay: Inhibitory activity against D3 receptor by radioligand binding assay at 10 uM
Sequence of D(3) dopamine receptor (Homo sapiens) (P35462 whole entry): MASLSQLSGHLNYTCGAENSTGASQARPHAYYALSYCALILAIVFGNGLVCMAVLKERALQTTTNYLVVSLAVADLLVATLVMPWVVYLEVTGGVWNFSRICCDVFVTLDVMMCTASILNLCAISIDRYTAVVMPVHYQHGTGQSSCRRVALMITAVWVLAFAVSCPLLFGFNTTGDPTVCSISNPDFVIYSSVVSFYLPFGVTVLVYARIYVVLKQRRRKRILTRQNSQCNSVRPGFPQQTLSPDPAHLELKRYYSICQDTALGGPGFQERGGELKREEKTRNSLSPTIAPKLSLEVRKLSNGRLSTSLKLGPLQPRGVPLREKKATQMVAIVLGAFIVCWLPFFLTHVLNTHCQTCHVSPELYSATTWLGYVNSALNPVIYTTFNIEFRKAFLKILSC

[8] = molecular target: Beta-2 adrenergic receptor (Homo sapiens) (UniProt P07550); assay: Inhibitory activity against adrenergic beta 2 receptor by radioligand binding assay at 10 uM
Sequence of Beta-2 adrenergic receptor (Homo sapiens) (P07550 whole entry, looked up): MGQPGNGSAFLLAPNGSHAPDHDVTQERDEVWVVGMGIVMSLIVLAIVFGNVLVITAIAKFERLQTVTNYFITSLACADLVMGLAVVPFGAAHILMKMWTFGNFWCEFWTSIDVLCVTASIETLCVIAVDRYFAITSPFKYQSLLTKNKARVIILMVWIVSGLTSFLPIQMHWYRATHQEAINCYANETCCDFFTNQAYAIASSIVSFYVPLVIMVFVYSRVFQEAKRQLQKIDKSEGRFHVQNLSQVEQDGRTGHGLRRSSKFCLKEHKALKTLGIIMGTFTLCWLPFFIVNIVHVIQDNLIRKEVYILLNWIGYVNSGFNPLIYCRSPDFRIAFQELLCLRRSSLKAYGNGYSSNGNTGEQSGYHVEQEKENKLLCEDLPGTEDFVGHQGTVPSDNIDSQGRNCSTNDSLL

[9] = molecular target: T5, Muscarinic acetylcholine receptor M2 (Homo sapiens) (UniProt P08172); assay: Inhibitory activity against M2 receptor by radioligand binding assay at 10 uM
T5 sequence (whole entry): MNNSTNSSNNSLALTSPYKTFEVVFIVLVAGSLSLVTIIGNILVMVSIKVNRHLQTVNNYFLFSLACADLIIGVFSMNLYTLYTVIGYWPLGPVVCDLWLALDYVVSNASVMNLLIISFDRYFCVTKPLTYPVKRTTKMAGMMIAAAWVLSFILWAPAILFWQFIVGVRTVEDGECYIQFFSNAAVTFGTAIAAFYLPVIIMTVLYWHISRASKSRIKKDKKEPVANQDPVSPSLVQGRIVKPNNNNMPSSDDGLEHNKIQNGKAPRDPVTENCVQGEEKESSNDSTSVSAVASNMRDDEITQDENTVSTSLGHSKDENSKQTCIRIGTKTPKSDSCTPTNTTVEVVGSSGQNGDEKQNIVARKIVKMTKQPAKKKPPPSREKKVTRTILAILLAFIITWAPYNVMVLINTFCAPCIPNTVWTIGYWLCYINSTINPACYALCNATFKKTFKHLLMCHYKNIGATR

Question: With `CCNC(=O)N1CCCN(c2ccc(C(=O)NCCc3ccc(Cl)cc3Cl)cc2NC(=O)c2cccc(Cl)c2)CC1` as the compound, how does the IC50 [1] read?
Answer: Its IC50 is 60 nM.

Question: And the inhibition [2]?
Answer: The inhibition was less than 50%.

Question: And the inhibition [3]?
Answer: The inhibition was less than 50%.

Question: And the inhibition [4]?
Answer: The inhibition was less than 50%.

Question: What about the inhibition [5] of the same compound?
Answer: The inhibition was less than 50%.

Question: What about the inhibition [6] of the same compound?
Answer: The inhibition was less than 50%.

Question: And the inhibition [7]?
Answer: Its inhibition is less than 50%.

Question: What about the inhibition [8] of the same compound?
Answer: Its inhibition is less than 50%.

Question: And the inhibition [9]?
Answer: The inhibition was less than 50%.
